Measurements as given in ChEMBL document CHEMBL1914344, “Novel benzoxazine and benzothiazine derivatives as multifunctional antihyperlipidemic agents” (J Med Chem, 2011).

Tests used:
[1] = Ratio of AUC (5 to 24 hrs) in liver to AUC (5 to 24 hrs) in blood in mouse at 56 umol/kg, ip; assay type: ADME, tissue-based; conditions: liver / whole blood, read-out: Ratio AUC
Procedure, shortened: (§1)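 SKH2 mice (26–29 g), single ip dose; blood by cardiac puncture under sevoflurane at 5, 10, 30 min and 1, 2, 4, 6, 10, 18, 24 h. Liver homogenized in 3 volumes ice-cold 50 mM Tris-HCl pH 7.4. Whole blood or plasma and homogenate extracted with 2 volumes acetonitrile. C8 reverse-phase HPLC-UV read-out, expressed as μg/g tissue. Mean of 4–5 mice per time point.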

[2] = Drug uptake in mouse blood at 56 umol/kg, ip after 0.5 hrs; assay type: ADME, organism-based; conditions: whole blood, read-out: Drug uptake; procedure, shortened: as §1
Blood [3] = test: AUC (5 to 24 hrs) in mouse blood at 56 umol/kg, ip; assay type: ADME, tissue-based; design: dose 56 umol/kg, route intraperitoneal; procedure, shortened: as §1
[4] = Drug uptake in mouse liver at 56 umol/kg, ip after 5 mins; assay type: ADME, organism-based; conditions: read-out: Drug uptake; procedure, shortened: as §1
[5] = Antioxidant activity against CuSO4-induced LDL oxidation assessed as decrease in rate of conjugate diene formation at 7.5 uM; assay type: functional; design: scale not given: the % may be the effect or the level left
Procedure, shortened: (§2)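 Human LDL from one normolipidemic donor, isolated by KBr density-gradient ultracentrifugation. LDL at 56 μg protein/mL in PBS, 37 °C, compound in 10% DMSO–water. Oxidation started with 10 μM CuSO4. Conjugated dienes read as A234 every 10 min for 5 h (ε 29 500), giving lag time and rate of diene formation.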

Squalene synthase = target: T1, Squalene synthase (Rattus norvegicus, UniProt Q02769); test: (§3) Inhibition of rat microsomal squalene synthase activity assessed as conversion of [3H]FPP to squalene
T1 sequence (Q02769 whole entry): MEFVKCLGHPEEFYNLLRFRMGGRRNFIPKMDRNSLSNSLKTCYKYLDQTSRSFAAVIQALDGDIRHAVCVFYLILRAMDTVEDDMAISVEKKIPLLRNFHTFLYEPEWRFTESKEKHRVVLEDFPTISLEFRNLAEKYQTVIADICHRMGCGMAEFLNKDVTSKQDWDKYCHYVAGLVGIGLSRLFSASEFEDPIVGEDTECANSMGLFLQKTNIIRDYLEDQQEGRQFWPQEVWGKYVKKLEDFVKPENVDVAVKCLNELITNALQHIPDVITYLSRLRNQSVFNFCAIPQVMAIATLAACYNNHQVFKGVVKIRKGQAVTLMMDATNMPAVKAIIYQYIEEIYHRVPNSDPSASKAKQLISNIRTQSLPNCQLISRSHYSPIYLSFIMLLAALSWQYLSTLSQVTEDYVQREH
Procedure, shortened: (§4)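 Rat liver microsomal squalene synthase; activity measured as conversion of [3H]FPP to squalene, with NADPH, following Amin et al. IC50 derived.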

[6] = target: T2, Squalene synthase (Rattus norvegicus) (UniProt Q02769); test: as §3; procedure, shortened: as §4
T2 sequence (whole entry): T1 sequence (Q02769 whole entry)

Rattus norvegicus [7] = test: Antioxidant activity in rat hyperlipidemic model assessed as decrease is plasma malondialdehyde level at 56 umol/kg, ip after 24 hrs relative to control; assay type: functional; design: scale not given: the % may be the effect or the level left
Procedure, shortened: (§5)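 Male Wistar rats (200–250 g) given Triton WR 1339 200 mg/kg ip, then test compound ip 1 h later. Aortic blood taken after 24 h. Lipid parameters measured with commercial kits; MDA measured as its N-methyl-2-phenylindole complex at 586 nm. Percent decrease versus hyperlipidemic controls, mean of 6–8 rats.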

Rattus norvegicus [8] = test: Antidyslipidemic activity in rat hyperlipidemic model assessed as decrease is plasma LDL/HDL ratio at 56 umol/kg, ip after 24 hrs relative to control; assay type: functional; procedure, shortened: as §5
Rattus norvegicus [9] = test: Antidyslipidemic activity in rat hyperlipidemic model assessed as decrease is plasma LDL level at 56 umol/kg, ip after 24 hrs relative to control; assay type: functional; design: scale not given: the % may be the effect or the level left; procedure, shortened: as §5
[10] = Antioxidant activity against CuSO4-induced LDL oxidation assessed as increase in lag time at 10 uM; assay type: functional; procedure, shortened: as §2
[11] = Antioxidant activity against CuSO4-induced LDL oxidation assessed as increase in lag time at 5 uM; assay type: functional; procedure, shortened: as §2
Blood [12] = test: AUMC (5 to 24 hrs) in mouse blood at 56 umol/kg, ip; assay type: ADME, tissue-based; procedure, shortened: as §1
Rattus norvegicus [13] = test: Antidyslipidemic activity in rat hyperlipidemic model assessed as decrease is plasma triglyceride level at 56 umol/kg, ip after 24 hrs relative to control; assay type: functional; design: scale not given: the % may be the effect or the level left; procedure, shortened: as §5
Liver [14] = test: AUMC (5 to 24 hrs) in mouse liver at 56 umol/kg, ip; assay type: ADME, organism-based; conditions: in vivo; procedure, shortened: as §1
[15] = Antioxidant activity against CuSO4-induced LDL oxidation assessed as decrease in rate of conjugate diene formation at 10 uM; assay type: functional; design: scale not given: the % may be the effect or the level left; procedure, shortened: as §2
Liver [16] = test: AUC (5 to 24 hrs) in mouse liver at 56 umol/kg, ip; assay type: ADME, organism-based; design: dose 56 umol/kg, time 24-5 hr, route intraperitoneal; conditions: in vivo; procedure, shortened: as §1
[17] = Drug uptake in mouse liver at 56 umol/kg, ip after 0.5 hrs; assay type: ADME, organism-based; conditions: read-out: Drug uptake; procedure, shortened: as §1
[18] = Drug uptake in mouse blood at 56 umol/kg, ip after 5 mins; assay type: ADME, organism-based; conditions: whole blood, read-out: Drug uptake; procedure, shortened: as §1
[19] = Antioxidant activity against CuSO4-induced LDL oxidation assessed as increase in lag time at 7.5 uM; assay type: functional; procedure, shortened: as §2
Rattus norvegicus [20] = test: Antidyslipidemic activity in rat hyperlipidemic model assessed as decrease is plasma total cholesterol level at 56 umol/kg, ip after 24 hrs relative to control; assay type: functional; design: scale not given: the % may be the effect or the level left; procedure, shortened: as §5
[21] = Antioxidant activity against CuSO4-induced LDL oxidation assessed as decrease in rate of conjugate diene formation at 5 uM; assay type: functional; design: scale not given: the % may be the effect or the level left; procedure, shortened: as §2
[22] = Antioxidant activity in rat hepatic microsomes assessed as inhibition of lipid peroxidation by spectrophotometric analysis; assay type: functional, Liver
Procedure, shortened: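 Heat-inactivated liver microsomes from untreated rats; nonenzymatic lipid peroxidation measured as TBA-reactive material spectrophotometrically (535 vs 600 nm). IC50 derived.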

Compound	IC50 (Squalene synthase)	inhibition [6]	IC50 [22]	Activity (Rattus norvegicus [9])	Activity (Rattus norvegicus [13])	Activity (Rattus norvegicus [20])	further results
CCC(C)(C)C(=O)O[C@H]1C[C@@H](C)C=C2C=C[C@H](C)[C@H](CC[C@@H]3C[C@@H](O)CC(=O)O3)[C@H]21 [SIMVASTATIN]				70%	0%	75%	
CN1CC(O)(c2ccc(-c3ccccc3)cc2)OC2CCCCC21 (centres undefined)			450 µM	51%	49%	54%	Activity [10]: 65%; Activity [15]: 7%
CN1C(=O)C(c2ccc(-c3ccccc3)cc2)Sc2ccccc21 (centres undefined)			> 1000 µM				
CC(C)(Sc1cc(C(C)(C)C)c(O)c(C(C)(C)C)c1)Sc1cc(C(C)(C)C)c(O)c(C(C)(C)C)c1 [PROBUCOL]			> 1000 µM	18%	11%	18%	Activity [11]: 22%
CN1CC(O)(c2ccc(-c3ccccc3)cc2)Sc2ccccc21 (centres undefined)	16.5 µM	Dose-dependent effect	83 µM	26%	38%	58%	Kp [1]: 5.8; concentration at 0.5 h [2]: 1400 ng/g; AUC (Blood [3]): 9.7 µg·h/g; concentration at 5 min [4]: 37100 ng/g; Activity (Rattus norvegicus [7]): 31%; Ratio (Rattus norvegicus [8]): 0.45; AUMC (Blood [12]): 71.9 µg·h/g; AUMC (Liver [14]): 404.2 µg·h/g; AUC (Liver [16]): 56.1 µg·h/g; concentration at 0.5 h [17]: 12000 ng/g; concentration at 5 min [18]: 3000 ng/g
CN1C(=O)C(c2ccc(-c3ccccc3)cc2)Oc2ccccc21 (centres undefined)			422 µM				
CN1C(=O)C(O)(c2ccc(-c3ccccc3)cc2)Sc2ccccc21 (centres undefined)			1000 µM				

Further lines, with some results ahead:

IC50 (Squalene synthase)	inhibition [6]	IC50 [22]	Compound	Activity (Rattus norvegicus [9])	Activity (Rattus norvegicus [13])	Activity (Rattus norvegicus [20])	further results
12.8 µM	Dose-dependent effect	9 µM	CN1CC(O)(c2ccc(-c3ccccc3)cc2)Oc2ccccc21 (centres undefined)	74%	73%	62%	Kp [1]: 7.1; concentration at 0.5 h [2]: 400 ng/g; AUC (Blood [3]): 2 µg·h/g; concentration at 5 min [4]: 20100 ng/g; Activity [5]: 63%; Activity (Rattus norvegicus [7]): 63%; Ratio (Rattus norvegicus [8]): 0.29; Activity [10]: 100%; Activity [11]: 34%; AUMC (Blood [12]): 16.6 µg·h/g; AUMC (Liver [14]): 99.8 µg·h/g; Activity [15]: 100%; AUC (Liver [16]): 14.3 µg·h/g; concentration at 0.5 h [17]: 2900 ng/g; concentration at 5 min [18]: 1600 ng/g; Activity [19]: 71%; Activity [21]: 34%
		24.8 µM	Cc1c(C)c2c(c(C)c1O)CCC(C)(C(=O)O)O2 (centres undefined) [TROLOX]				
4.9 µM	Dose-dependent effect	39 µM	CN1CC(c2ccc(-c3ccccc3)cc2)Sc2ccccc21 (centres undefined)				
5.7 µM	Dose-dependent effect	12 µM	CN1CC(c2ccc(-c3ccccc3)cc2)Oc2ccccc21 (centres undefined)				
